Only some compounds are listed: those with a hit (about 2.3% of all), similar ones and a draw of the others.
HTRA1 inh = HTRA1 (human) protease inhibition; Q92743; recombinant HTRA1, FP-rhodamine activity-based probe, fluorescence polarization; inhibition, % at 5.96 µM; 0.5% of 340,000 active; AID 504803; in the data active = inhibition above about 36%;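 note: 0% = enzyme with DMSO and 100% = wells lacking enzyme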
pPAFAH FP inh = inhibitors of human plasma PAF acetylhydrolase (pPAFAH); inhibition, % at 3.39 µM; Q13093; recombinant pPAFAH, FP-rhodamine probe fluorescence polarization; 1.5% of 330,000 active;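 active = inhibition above the mean inhibition across the screen plus 3 SD, cut at about 25% in these data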;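 note: inhibitors block binding of the rhodamine activity-based probe so polarization drops; 0% = enzyme with DMSO and 100% = wells lacking pPAFAH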
SIAE primary = human SIAE inhibition, primary screen; Q9HAT2; SIAE FP-Rh probe binding, fluorescence polarization; inhibition, % at 9.66 µM; 0.69% of 370,000 active;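 active = inhibition above a cutoff: mean of compounds within the control limits plus 3 SD of those, cut at about 17% in these data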;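 note: 0% = plate median of compound wells and 100% = probe without SIAE protein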
TCR CD3 inh = blocks the human TCR-CD3 interaction | AID 651800 | inhibition, % at 9.4 µM | 0.37% of 360,000 active | TAMRA-labeled TCR probe fluorescence, biochemical; in the data active = inhibition above about 19%;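 note: recombinant mutant TCR 2C K166C tagged with TAMRA read by polarization; 0% = receptor in buffer alone and 100% = receptor with positive control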
mABHD4 FP = inhibits mouse alpha/beta hydrolase domain 4; Q8VD66; purified mABHD4, FP-Rh probe fluorescence polarization; inhibition, % at 8.92 µM; 0.54% of 370,000 active;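 active = inhibition exceeding the mean over every tested compound plus 3 SD, cut at about 30% in these data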;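 note: 0% = plate median of compound wells and 100% = S159A mutant with DMSO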
Target sequence (Q8VD66 whole entry, looked up, the tested form may be a part): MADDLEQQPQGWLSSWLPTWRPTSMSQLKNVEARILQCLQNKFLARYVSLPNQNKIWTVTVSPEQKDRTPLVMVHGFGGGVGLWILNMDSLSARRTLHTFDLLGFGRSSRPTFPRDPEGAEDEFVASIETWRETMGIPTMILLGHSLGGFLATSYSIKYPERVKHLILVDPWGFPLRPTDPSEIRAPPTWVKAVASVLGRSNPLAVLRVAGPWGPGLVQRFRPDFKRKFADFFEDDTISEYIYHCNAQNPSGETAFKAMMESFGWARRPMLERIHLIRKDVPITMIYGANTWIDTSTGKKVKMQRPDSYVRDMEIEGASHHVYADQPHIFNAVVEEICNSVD
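Material: mouse ABHD4 enzyme, wild type; Benchmarks: S159A mutant high control, sample median low control; Buffer or medium: HEPES pH 7.0, NaCl, Pluronic buffer; Signal: fluorescence polarization; Read-out: percent inhibition of probe binding, normalized to plate controls; Timing: pre-incubation 45 min, probe exposure 60 min, at 25 °C; Dosing: 8.92 µM, single dose.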
* hit, by the source's call; / = no result given.

SMILES	HTRA1 inh	pPAFAH FP inh	SIAE primary	TCR CD3 inh	mABHD4 FP
O=C(COC(=O)c1ncc(Cl)c(Cl)c1Cl)Nc1ccccc1OC(F)F	-4	25*	4	-8	0
CC(C)Oc1cccc(C(=O)C2CCCN(Cc3ccc4nonc4c3)C2)c1 (stereo not drawn)	-8	32*	-7	4	-4
CCOc1ccc2nc(SCC(=O)NC(=O)NCc3ccco3)sc2c1	-32	26*	-13	5	-20
CCCCCCNC(=O)C1CSCCS(=O)(=O)N1Cc1ccc(C)cc1 (stereo not drawn)	/	/	-2	/	-6
Cc1ccc(NS(=O)(=O)c2cccc(C(=O)Nc3c(C)n(C)n(-c4ccccc4)c3=O)c2)cc1	/	25*	/	/	/
CC(=O)CC[C@H]1CC[C@]2(CCCN(C(=O)C3CCCC3)C2)O1	/	/	-4	/	2
CCCCNC(=O)C[C@@H]1C(=O)N(Cc2ccc(OC)cc2)C2=CCN(C(=O)OC(C)(C)C)C[C@]21C(=O)OCC	/	/	10	/	6
C=CCNc1nc(C(=O)OCC(=O)NCc2cccc(Cl)c2)cs1	-13	25*	-2	-3	4
O=C1/C(=C\c2ccco2)SC(=S)N1c1ccc(O)cc1	-1	34*	8	-5	13
CCN(CC)c1ccc(/C=N/N2CCN(Cc3ccc(C)cc3)CC2)c(O)c1	2	4	/	/	/
CCN(CC(=O)Nc1c(F)cccc1F)C(=O)c1ccc2ccccc2n1	2	1	-5	-4	6
COc1ccc(Nc2nc(-c3cccs3)cs2)cc1	/	-1	14	-3	9
C[C@H]1CN([C@@H](C)CO)C(=O)c2cc(NS(=O)(=O)c3ccc(F)cc3)ccc2O[C@H]1CN(C)S(=O)(=O)c1cn(C)cn1	1	28*	5	2	8
CCC(C)[C@H]1CNC(=S)N1CCc1cc(C(F)(F)F)cc(C(F)(F)F)c1 (stereo partly drawn)	-36	27*	2	5	-7
COC(=O)c1ccc(Cn2ccc3ccc(-c4ccc5ccn(C(=O)c6ccccc6OC)c5c4)cc32)cc1	/	/	-3	/	-6
CCn1c(SCC(N)=O)nc2cc(S(=O)(=O)N3CCOCC3)ccc21	-3	1	-7	10	-1
Fc1cccc2sc(Nc3nnc(-c4ccccc4)o3)nc12	5	25*	-7	-1	-1
Cc1ccc(NS(=O)(=O)c2ccc3c(c2)CC(=O)N3)c(C)c1	-22	33*	-12	-3	-5
CCOc1ccc(NS(=O)(=O)c2ccc3c(c2)N(C(C)=O)CCS3)cc1	1	32*	2	2	0
Cc1ccc(NS(=O)(=O)c2cccc(C(=O)Nc3cc(C)on3)c2)cc1	-20	33*	-6	4	-6
COCCCNC(=O)C[C@@H]1C[C@@]2(C(=O)OC)CCCCC=C2N(Cc2ccccc2)C1=O	/	/	-9	-4	-7
CC1CCCC(NC(=O)COC(=O)Cc2ccc(Br)cc2)C1C (stereo not drawn)	/	25*	-2	-2	2
O=S1(=O)c2ccccc2N=NN1Cc1cc(Cl)cc(Cl)c1	/	33*	/	/	/
CCOC(=O)c1c(C)oc2c1C(=O)c1ccccc1C2=O	4	6	-1	1	1
COc1c(/C=C2\SC(=Nc3ccccc3Cl)NC2=O)cccc1[N+](=O)[O-]	-60	17	-8	-8	-21
SMILES	HTRA1 inh	pPAFAH FP inh	SIAE primary	TCR CD3 inh	mABHD4 FP
CC1CC(=O)c2c(cc3c(-c4c(O)cc(O)c5c(O)c6c(cc45)OC(C)CC6=O)c(O)cc(O)c3c2O)O1 (stereo not drawn)	78*	80*	/	/	/
O=C(CCNS(=O)(=O)c1ccccc1)OCC(=O)c1ccc(F)cc1	1	34*	-4	5	0
COc1ccc(S[C@]2(C(=O)N3CCN(c4ncccn4)CC3)CC(=O)N(C(=O)/C=C/c3ccccc3)[C@@H]2c2ccc(OC)cc2)cc1	/	/	4	/	-5
COC[C@H]1CCCN1c1ccc2c(c1)O[C@H](COCc1ccccc1)CN([C@H](C)c1ccccc1)S2(=O)=O	/	/	-6	9	0
N#Cc1ccc(OC[C@@H](O)CN2CCC(C(O)(c3ccccc3)c3ccccc3)CC2)cc1	/	/	-1	/	5
COC(=O)[C@@]12C[C@@H](CC(=O)N3CCSCC3)C(=O)N(Cc3ccccc3)C1=CCC(C)(C)C2	/	/	2	-3	3
O=C(NNC(=S)Nc1ccc(Cl)c(Cl)c1)c1cccc([N+](=O)[O-])c1	/	32*	-3	5	17
O=C(CSc1nc2c(c(=O)n1-c1ccc(F)cc1)SCC2)NCC1CCCO1 (stereo not drawn)	4	-5	-1	4	-3
COc1ccc(C(=O)N(CCc2ccccc2)Cc2ccccc2)cc1S(=O)(=O)N1CCOCC1	-8	27*	7	-5	2
COCCNC[C@@]12CO[C@H](c3ccc(Cl)cc3)N1[C@@H](c1ccc(Cl)cc1)SC2	/	/	11	/	-13
COc1ccc(CNC(=O)c2[nH]c(C(F)(F)F)nc2-c2ccccc2)cc1OC	/	/	5	1	1
O=C(Nc1ccc(Cl)cc1)[C@@H]1[C@@H]2C(=O)N(c3ccc4ccccc4c3)C(=O)[C@@H]2[C@H]2C=CC=NN21	-26	29*	-11	-1	-9
CCN(C(=O)COC(=O)c1ccc(Cl)c(S(=O)(=O)N2CCCCC2)c1)C1CCS(=O)(=O)C1 (stereo not drawn)	1	2	0	2	-5
CC(C)(C)N1C(=O)Cc2c1nc(N)c1c(N)nc(N3CCCCC3CO)c(C#N)c21 (stereo not drawn)	56*	19	/	/	/
Cc1noc(C)c1S(=O)(=O)NC(=O)C1(C)CCN1C(=O)Cc1ccc(-c2ccccc2)cc1 (stereo not drawn)	/	/	0	0	2
COc1cccc(N2CC(C(=O)Nc3ccc(C(=O)OC(C)C)cc3)CC2=O)c1 (stereo not drawn)	-15	25*	-8	-8	-11
O=C(N/N=C/c1c(O)n(-c2ccc(Cl)cn2)c(=O)c2ccccc12)c1ccncc1	3	11	14	6	4
CCNC(=O)C[C@H]1CC[C@H]2[C@@H](COc3ccc(NC(=O)c4ccc5c(c4)OCO5)cc3C(=O)N2C)O1	/	/	1	/	16
CC(=O)N1CCN(c2cc(-c3ccco3)nc3cc(-c4ccccc4)nn23)CC1	/	/	-9	/	3

Screens: PubChem, The Scripps Research Institute Molecular Screening Center
